Data reported in ChEMBL document CHEMBL2429786, “New serotonin 5-HT1A receptor agonists endowed with antinociceptive activity in vivo” (J Med Chem, 2013).
Active and inactive are the calls of the source. No cut-off for these calls is given here.

Assays:
[1] = target: T1, 5-hydroxytryptamine receptor 1A (Rattus norvegicus, UniProt P19327); assay: Displacement of [3H]-8-OH-DPAT from 5-HT1A receptor in Sprague-Dawley rat cerebral cortex after 15 mins; format: tissue-based
T1 sequence (P19327 whole entry): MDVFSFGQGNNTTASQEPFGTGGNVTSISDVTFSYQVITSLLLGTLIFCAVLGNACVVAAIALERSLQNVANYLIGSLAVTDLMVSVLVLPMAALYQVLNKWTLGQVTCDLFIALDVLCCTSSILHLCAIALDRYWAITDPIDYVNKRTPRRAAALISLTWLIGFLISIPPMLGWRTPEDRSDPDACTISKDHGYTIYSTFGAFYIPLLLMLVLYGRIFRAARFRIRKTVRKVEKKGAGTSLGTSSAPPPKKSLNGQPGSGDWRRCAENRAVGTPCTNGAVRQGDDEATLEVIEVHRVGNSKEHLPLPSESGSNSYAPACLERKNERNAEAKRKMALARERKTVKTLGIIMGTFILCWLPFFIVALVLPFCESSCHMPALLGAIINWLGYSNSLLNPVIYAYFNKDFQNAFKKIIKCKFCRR

Mus musculus [2] = assay: Antinociceptive activity in CD-1 mouse assessed as reduction of formalin-induced paw licking activity at 3 mg/kg, ip administered 15 mins prior to formalin-challenge measured after 15 to 30 mins; format: functional, organism-based; parameters: dose 3 mg/kg
Albumin = Albumin (Homo sapiens, UniProt P02768); assay: Binding affinity to human serum albumin at 5 uM after 12 mins by HPLC-MS analysis relative to control; format: ADME; conditions: isolated protein, 0.2 h
Chain of Albumin (P02768 whole entry): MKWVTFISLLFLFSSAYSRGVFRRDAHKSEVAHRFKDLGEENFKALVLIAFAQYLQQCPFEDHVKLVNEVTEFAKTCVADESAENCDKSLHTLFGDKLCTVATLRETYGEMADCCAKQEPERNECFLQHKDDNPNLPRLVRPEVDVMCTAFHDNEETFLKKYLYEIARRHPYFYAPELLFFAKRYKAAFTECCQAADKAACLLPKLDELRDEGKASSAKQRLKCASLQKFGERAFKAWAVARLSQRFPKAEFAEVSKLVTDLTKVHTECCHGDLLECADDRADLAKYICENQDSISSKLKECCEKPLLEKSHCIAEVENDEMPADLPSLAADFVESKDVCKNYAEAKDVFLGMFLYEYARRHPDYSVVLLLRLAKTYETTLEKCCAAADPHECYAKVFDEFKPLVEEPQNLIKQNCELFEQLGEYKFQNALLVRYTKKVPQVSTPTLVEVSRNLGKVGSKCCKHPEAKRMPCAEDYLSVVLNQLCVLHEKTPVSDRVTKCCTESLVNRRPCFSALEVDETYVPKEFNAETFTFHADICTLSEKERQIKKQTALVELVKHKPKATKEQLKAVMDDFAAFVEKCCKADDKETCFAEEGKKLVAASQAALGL

CYP2D6 = CYP2D6 (Homo sapiens, UniProt P10635); assay: Inhibition of human recombinant microsomal CYP2D6 using {3-[2-(N,N-diethyl-N-methylamino)ethyl]-7-methoxy-4-methylcoumarin} as substrate assessed as remaining activity at 10 uM after 30 mins by spectrofluorimetric analysis relative to control; format: ADME; conditions: read-out: Activity
Chain of CYP2D6 (P10635 whole entry): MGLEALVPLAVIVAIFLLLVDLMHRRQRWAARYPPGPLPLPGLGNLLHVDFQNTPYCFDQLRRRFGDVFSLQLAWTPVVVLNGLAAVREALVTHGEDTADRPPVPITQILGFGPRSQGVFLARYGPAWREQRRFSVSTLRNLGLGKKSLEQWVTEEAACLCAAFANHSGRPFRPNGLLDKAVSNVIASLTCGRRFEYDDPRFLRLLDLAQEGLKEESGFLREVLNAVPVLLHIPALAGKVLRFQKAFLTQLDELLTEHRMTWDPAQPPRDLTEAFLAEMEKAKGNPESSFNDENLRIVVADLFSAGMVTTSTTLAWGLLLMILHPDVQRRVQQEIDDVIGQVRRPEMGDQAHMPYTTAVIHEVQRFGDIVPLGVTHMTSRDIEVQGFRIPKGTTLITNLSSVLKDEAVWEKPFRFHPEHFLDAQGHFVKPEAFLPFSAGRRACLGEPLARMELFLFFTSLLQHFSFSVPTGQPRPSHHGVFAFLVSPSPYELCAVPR

[3] = Half life in human liver microsomes at 1 to 5 uM by HPLC-MS analysis; format: ADME, Microsome
How it was run: (§1)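 Incubation mixtures pre-equilibrated at 37 °C with NADPH and MgCl2, then rat or human liver microsomes added to start the reaction. Aliquots were withdrawn and quenched at several time points, and percent parent remaining was measured by HPLC-MS and plotted against time. t1/2 was taken from the slope of peak area over time and used to calculate CLint.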

[4] = Intrinsic clearance in human liver microsomes at 1 to 5 uM by HPLC-MS analysis; format: ADME, Microsome; conditions: read-out: CLH; how it was run: as §1
[5] = Intrinsic clearance in Sprague-Dawley rat liver microsomes at 1 to 5 uM by HPLC-MS analysis; format: ADME, Microsome; conditions: read-out: CLH; how it was run: as §1
[6] = Half life in Sprague-Dawley rat liver microsomes at 1 to 5 uM by HPLC-MS analysis; format: ADME, Microsome; how it was run: as §1
Mus musculus [7] = species on record: Mus musculus; assay: Hypothermic activity in Swiss mouse assessed as change in rectal temperature after 60 mins; format: functional; conditions: 1 h, read-out: MED
[8] = target: 5-hydroxytryptamine receptor 7 (Rattus norvegicus, UniProt P32305); assay: Displacement of [3H]-5-CT from 5-HT7 receptor in Sprague-Dawley rat hypothalamus after 120 mins
Chain of 5-hydroxytryptamine receptor 7 (P32305 whole entry): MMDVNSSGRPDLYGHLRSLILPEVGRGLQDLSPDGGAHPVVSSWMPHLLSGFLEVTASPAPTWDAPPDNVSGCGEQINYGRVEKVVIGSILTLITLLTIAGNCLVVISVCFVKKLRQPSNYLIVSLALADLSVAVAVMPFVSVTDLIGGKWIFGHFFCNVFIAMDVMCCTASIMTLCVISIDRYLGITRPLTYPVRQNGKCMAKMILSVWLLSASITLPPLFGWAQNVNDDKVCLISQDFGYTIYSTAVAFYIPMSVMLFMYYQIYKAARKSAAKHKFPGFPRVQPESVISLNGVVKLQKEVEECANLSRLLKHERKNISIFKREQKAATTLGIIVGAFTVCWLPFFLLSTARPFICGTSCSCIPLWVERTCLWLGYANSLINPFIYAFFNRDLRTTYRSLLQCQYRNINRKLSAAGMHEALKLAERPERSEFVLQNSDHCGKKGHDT

[9] = target: 5-hydroxytryptamine receptor 4 (Rattus norvegicus, UniProt Q62758); assay: Displacement of [3H]GR113808 from 5-HT4 receptor in Sprague-Dawley rat striatum after 30 mins
Chain of 5-hydroxytryptamine receptor 4 (Q62758 whole entry): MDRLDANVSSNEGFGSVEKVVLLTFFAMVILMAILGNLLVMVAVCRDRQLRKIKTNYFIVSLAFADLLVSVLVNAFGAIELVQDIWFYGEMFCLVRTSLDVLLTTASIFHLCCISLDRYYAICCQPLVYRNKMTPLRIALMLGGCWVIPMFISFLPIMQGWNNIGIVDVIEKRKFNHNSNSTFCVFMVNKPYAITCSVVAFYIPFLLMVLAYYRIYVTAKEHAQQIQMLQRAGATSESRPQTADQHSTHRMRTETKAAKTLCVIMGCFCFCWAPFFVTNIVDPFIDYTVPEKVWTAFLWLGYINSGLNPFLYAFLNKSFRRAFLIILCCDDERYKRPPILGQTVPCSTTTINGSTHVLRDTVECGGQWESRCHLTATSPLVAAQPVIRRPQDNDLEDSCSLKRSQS

[10] = target: T2, 5-hydroxytryptamine receptor 3A (Rattus norvegicus, UniProt P35563); assay: Displacement of [3H]LY 278584 from 5-HT3 receptor in Sprague-Dawley rat cerebral cortex after 30 mins; format: tissue-based
T2 sequence (P35563 whole entry): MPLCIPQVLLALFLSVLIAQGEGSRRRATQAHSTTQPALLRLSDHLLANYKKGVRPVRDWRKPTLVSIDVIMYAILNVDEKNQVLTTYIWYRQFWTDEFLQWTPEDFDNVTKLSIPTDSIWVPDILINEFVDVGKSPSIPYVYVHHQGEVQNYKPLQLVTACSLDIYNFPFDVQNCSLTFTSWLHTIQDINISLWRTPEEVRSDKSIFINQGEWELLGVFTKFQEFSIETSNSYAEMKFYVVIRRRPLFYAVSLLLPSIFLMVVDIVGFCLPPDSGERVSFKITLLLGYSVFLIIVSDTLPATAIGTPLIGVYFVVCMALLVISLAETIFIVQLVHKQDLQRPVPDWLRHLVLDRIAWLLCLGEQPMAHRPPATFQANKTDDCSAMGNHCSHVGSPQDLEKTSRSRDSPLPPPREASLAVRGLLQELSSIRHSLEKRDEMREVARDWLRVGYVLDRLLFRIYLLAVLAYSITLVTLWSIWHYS

[11] = target: 5-hydroxytryptamine receptor 2A (Rattus norvegicus, UniProt P14842); assay: Displacement of [3H]ketanserin from 5-HT2A receptor in Sprague-Dawley rat frontal cortex after 15 mins; format: tissue-based
Chain of 5-hydroxytryptamine receptor 2A (P14842 whole entry): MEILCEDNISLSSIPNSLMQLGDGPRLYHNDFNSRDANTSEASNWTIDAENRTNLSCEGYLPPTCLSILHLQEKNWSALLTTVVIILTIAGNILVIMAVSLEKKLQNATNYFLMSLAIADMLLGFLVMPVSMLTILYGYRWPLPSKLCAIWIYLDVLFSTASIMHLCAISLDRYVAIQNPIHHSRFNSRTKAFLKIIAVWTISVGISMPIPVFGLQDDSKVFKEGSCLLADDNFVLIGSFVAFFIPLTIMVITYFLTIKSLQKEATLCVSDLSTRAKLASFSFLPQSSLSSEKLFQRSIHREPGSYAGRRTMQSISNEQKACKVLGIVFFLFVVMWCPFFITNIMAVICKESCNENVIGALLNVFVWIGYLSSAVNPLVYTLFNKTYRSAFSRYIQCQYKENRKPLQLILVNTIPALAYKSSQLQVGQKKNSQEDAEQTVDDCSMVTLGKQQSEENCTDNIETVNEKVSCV

Mus musculus [12] = assay: Antinociceptive activity in CD-1 mouse assessed as reduction of formalin-induced paw licking activity at 100 mg/kg, ip administered 15 mins prior to formalin-challenge measured after 5 to 30 mins; format: functional, organism-based; parameters: dose 100 mg/kg
How it was run: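 Formalin injected intradermally in mice. Formalin-induced nociceptive behaviour is scored separately in the early and late phases of the test.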

[13] = target: T3, 5-hydroxytryptamine receptor 1A (Homo sapiens, UniProt P08908); assay: Agonist activity at human 5-HT1A receptor expressed in human HeLa cells assessed as inhibition of forskolin-stimulated cAMP formation after 10 mins by RIA; format: functional, cell-based
T3 sequence (P08908 whole entry): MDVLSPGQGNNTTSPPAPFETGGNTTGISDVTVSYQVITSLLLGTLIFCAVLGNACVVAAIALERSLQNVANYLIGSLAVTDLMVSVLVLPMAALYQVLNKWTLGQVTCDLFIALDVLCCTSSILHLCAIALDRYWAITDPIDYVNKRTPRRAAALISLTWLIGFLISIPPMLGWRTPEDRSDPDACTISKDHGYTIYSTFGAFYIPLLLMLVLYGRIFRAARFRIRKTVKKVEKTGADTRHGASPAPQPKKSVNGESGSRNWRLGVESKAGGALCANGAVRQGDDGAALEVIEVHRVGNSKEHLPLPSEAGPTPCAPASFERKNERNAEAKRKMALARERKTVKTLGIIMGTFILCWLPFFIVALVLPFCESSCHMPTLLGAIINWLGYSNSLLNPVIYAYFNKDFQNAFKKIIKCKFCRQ

COc1ccc(OCCNCCCCN2C(=O)C3CCCN3C2=O)cc1 (centres undefined)
Ki [1]: > 1000 nM

N#Cc1ccccc1OCCNCCCCN1C(=O)C2CCCN2C1=O (centres undefined)
Ki [1]: > 1000 nM

O=C1C2CCCN2C(=O)N1CCCCNCCOc1ccc(Br)cc1 (centres undefined)
Ki [1]: > 1000 nM

O=C1C2CCCN2C(=O)N1CCCCNCCOc1ccccc1Br (centres undefined)
Ki [1]: 62 nM

O=C1C2CCCN2C(=O)N1CCCCNCCOc1cccc(C(F)(F)F)c1 (centres undefined)
Ki [1]: 38.9 nM

CCc1ccc(OCCNCCCCN2C(=O)C3CCCN3C2=O)cc1 (centres undefined)
Ki [1]: 742 nM

Cl.O=C1C2CCCN2C(=O)N1CCCCNCCOc1ccccc1 (centres undefined)
Activity (Mus musculus [2]): Active
Activity (Albumin): 38%
activity at 0.5 h, 10 µM (CYP2D6): 24%
half-life at up to 5 µM [3]: 2.52 h
CLint scaled at up to 5 µM [4]: 4.1 mL/min/kg
CLint scaled at up to 5 µM [5]: 140 mL/min/kg
half-life at up to 5 µM [6]: 0.167 h
minimal effective dose (Mus musculus [7]): 2.5 mg/kg
Ki [8]: > 1000 nM
Ki [9]: > 1000 nM
Ki [10]: > 1000 nM
Ki [11]: > 1000 nM

NCC1(CC(=O)O)CCCCC1
Activity (Mus musculus [12]): Active

COc1ccccc1CNCCCCN1C(=O)C2CCCN2C1=O (centres undefined)
Ki [1]: > 1000 nM

COc1ccccc1OCCNCCCCN1C(=O)C2CCCN2C1=O.Cl (centres undefined)
Activity (Mus musculus [2]): Active
Activity (Albumin): 25%
activity at 0.5 h, 10 µM (CYP2D6): 48%
half-life at up to 5 µM [3]: 3.95 h
CLint scaled at up to 5 µM [4]: 2.6 mL/min/kg
CLint scaled at up to 5 µM [5]: 145 mL/min/kg
half-life at up to 5 µM [6]: 0.162 h
minimal effective dose (Mus musculus [7]): 0.625 mg/kg
EC50 [13]: 23 nM
Ki [1]: 4.8 nM
Ki [8]: > 1000 nM
Ki [9]: > 1000 nM
Ki [10]: > 1000 nM
Ki [11]: 267 nM

O=C1C2CCCN2C(=O)N1CCCCNCCOc1ccc2ccccc2c1 (centres undefined)
Ki [1]: 41 nM
Ki [8]: > 1000 nM
Ki [9]: > 1000 nM
Ki [10]: > 1000 nM
Ki [11]: 422 nM

Cc1cccc(OCCNCCCCN2C(=O)C3CCCN3C2=O)c1C (centres undefined)
Ki [1]: 45 nM
Ki [8]: > 1000 nM
Ki [9]: > 1000 nM
Ki [10]: > 1000 nM
Ki [11]: 310 nM

COc1ccc(OCCNCCCCN2C(=O)C3CCCN3C2=O)c2ccccc12 (centres undefined)
Ki [1]: 27 nM
Ki [8]: 301 nM
Ki [9]: > 1000 nM
Ki [10]: > 1000 nM
Ki [11]: > 1000 nM

CCc1cccc(OCCNCCCCN2C(=O)C3CCCN3C2=O)c1 (centres undefined)
Ki [1]: 30 nM
Ki [8]: > 1000 nM
Ki [9]: > 1000 nM
Ki [10]: > 1000 nM
Ki [11]: > 1000 nM

N#Cc1ccc(OCCNCCCCN2C(=O)C3CCCN3C2=O)cc1 (centres undefined)
Ki [1]: > 1000 nM

O=C1C2CCCN2C(=O)N1CCCCNCCOc1ccc(-c2ccccc2)cc1 (centres undefined)
Ki [1]: > 1000 nM

N#Cc1cccc(OCCNCCCCN2C(=O)C3CCCN3C2=O)c1 (centres undefined)
Ki [1]: > 1000 nM

O=C1C2CCCN2C(=O)N1CCCCNCCOc1ccc(C(F)(F)F)cc1 (centres undefined)
Ki [1]: > 1000 nM

COc1cccc(OCCNCCCCN2C(=O)C3CCCN3C2=O)c1 (centres undefined)
Ki [1]: 34 nM
Ki [8]: > 1000 nM
Ki [9]: > 1000 nM
Ki [10]: > 1000 nM
Ki [11]: > 1000 nM

O=C1C2CCCN2C(=O)N1CCCCNCCOc1cccc2cccnc12 (centres undefined)
Ki [1]: 44 nM
Ki [8]: 15 nM
Ki [9]: > 1000 nM
Ki [10]: > 1000 nM
Ki [11]: > 1000 nM

O=C1C2CCCN2C(=O)N1CCCCNCCOc1ccccc1C(F)(F)F (centres undefined)
Ki [1]: 510 nM

NCCc1c[nH]c2ccc(C(N)=O)cc12
Ki [8]: 1.8 nM

O=C1C2CCCN2C(=O)N1CCCCNCCOc1cccc2c1CCCC2 (centres undefined)
Ki [1]: 38 nM
Ki [8]: > 1000 nM
Ki [9]: > 1000 nM
Ki [10]: > 1000 nM
Ki [11]: 49 nM

COc1cc(COc2cc(N)c(Cl)cc2C(=O)CCC2CCN(CCNS(C)(=O)=O)CC2)cc(OC)c1
Ki [9]: 3.9 nM

O=C1C2CCCN2C(=O)N1CCCCNCCOc1cccc(-c2ccccc2)c1 (centres undefined)
Ki [1]: 72 nM

O=C1C2CCCN2C(=O)N1CCCCNCCOc1ccccc1-c1ccccc1 (centres undefined)
Ki [1]: 26 nM
Ki [8]: 101 nM
Ki [9]: > 1000 nM
Ki [10]: > 1000 nM
Ki [11]: > 1000 nM

COc1cc(F)ccc1OCCNCCCCN1C(=O)C2CCCN2C1=O (centres undefined)
Ki [1]: 37.4 nM
Ki [8]: > 1000 nM
Ki [9]: > 1000 nM
Ki [10]: > 1000 nM
Ki [11]: > 1000 nM

CC(C)c1ccccc1OCCNCCCCN1C(=O)C2CCCN2C1=O (centres undefined)
Ki [1]: 38 nM
Ki [8]: > 1000 nM
Ki [9]: > 1000 nM
Ki [10]: > 1000 nM
Ki [11]: 260 nM

Cl.O=C1C2CCCN2C(=O)N1CCCCNCCOc1cccc2ccccc12 (centres undefined)
Activity (Mus musculus [2]): Active
Activity (Albumin): 60%
activity at 0.5 h, 10 µM (CYP2D6): 6%
half-life at up to 5 µM [3]: 2.05 h
CLint scaled at up to 5 µM [4]: 5.1 mL/min/kg
CLint scaled at up to 5 µM [5]: 171 mL/min/kg
half-life at up to 5 µM [6]: 0.135 h
minimal effective dose (Mus musculus [7]): 10 mg/kg
EC50 [13]: 45 nM
Ki [9]: > 1000 nM
Ki [10]: > 1000 nM
Ki [11]: 41 nM

O=C1C2CCCN2C(=O)N1CCCCNCCOc1cccc(Br)c1 (centres undefined)
Ki [1]: 52 nM
Ki [8]: > 1000 nM
Ki [9]: > 1000 nM
Ki [10]: > 1000 nM
Ki [11]: 514 nM
